In ChEMBL document CHEMBL3739334, “Spiroindole Alkaloids and Spiroditerpenoids from Aspergillus duricaulis and Their Potential Neuroprotective Effects” (J Nat Prod, 2015):

Tests used:
[1] = molecular target: T1, Amyloid-beta precursor protein (Homo sapiens, UniProt P05067); test: Inhibition of amyloid beta (1 to 42 residues) (unknown origin) aggregation after 24 hrs by thioflavin T assay
Procedure, shortened: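 Aβ1−42 was dissolved in DMSO as a 1 mg/mL stock, then incubated at 20 μM with a range of sample concentrations for 24 h at 37 °C. Thioflavin T was added to 3 μM, and fluorescence was read 30 min later (ex 442 nm, em 485 nm). Aβ alone served as control. Run in triplicate; IC50 is the mean.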

[2] = molecular target: T1, Amyloid-beta precursor protein; test: Inhibition of amyloid beta (1 to 42 residues) (unknown origin) aggregation at 100 uM after 24 hrs by thioflavin T assay
[3] = Cytotoxicity against rat PC12 cells; type: cell-based; conditions: pc-12

T1 sequence (P05067 whole entry, the tested form may be a part): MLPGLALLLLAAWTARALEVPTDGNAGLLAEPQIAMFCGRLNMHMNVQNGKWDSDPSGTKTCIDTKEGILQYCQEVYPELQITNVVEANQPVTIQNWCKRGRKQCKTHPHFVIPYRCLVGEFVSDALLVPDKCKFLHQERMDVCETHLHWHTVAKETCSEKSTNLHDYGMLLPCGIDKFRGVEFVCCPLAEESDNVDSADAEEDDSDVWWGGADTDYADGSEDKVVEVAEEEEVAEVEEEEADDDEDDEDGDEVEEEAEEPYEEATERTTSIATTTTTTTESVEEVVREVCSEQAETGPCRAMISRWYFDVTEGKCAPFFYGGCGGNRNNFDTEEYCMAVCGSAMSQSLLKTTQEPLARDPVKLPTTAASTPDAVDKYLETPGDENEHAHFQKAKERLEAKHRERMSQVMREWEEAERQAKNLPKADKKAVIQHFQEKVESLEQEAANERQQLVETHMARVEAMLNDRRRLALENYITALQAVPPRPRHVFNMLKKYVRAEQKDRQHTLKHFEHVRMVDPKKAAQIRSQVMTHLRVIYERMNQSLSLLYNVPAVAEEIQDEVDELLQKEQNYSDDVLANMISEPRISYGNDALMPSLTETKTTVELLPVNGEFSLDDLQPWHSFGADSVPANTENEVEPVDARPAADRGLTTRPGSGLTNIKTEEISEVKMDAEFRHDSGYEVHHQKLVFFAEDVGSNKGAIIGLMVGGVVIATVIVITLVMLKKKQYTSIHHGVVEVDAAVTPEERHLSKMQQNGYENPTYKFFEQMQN

CC1=CC[C@@H]2[C@@]3(C)[C@@H](O)CC(=O)OC(C)(C)[C@@H]3CC[C@@]2(C)[C@]12Cc1c(c(C)c(C)oc1=O)O2
IC50 [1]: > 300 µM

C[C@@H]1C[C@@]23C[C@H]4C(C)(C)[C@@]5(C[C@]4(CN2C1=O)N(C)C3=O)C(=O)Nc1c5ccc2c1C=CC(C)(C)O2
IC50 [1]: > 300 µM

C[C@@H]1C[C@@]23C[C@H]4C(C)(C)[C@@]5(C[C@]4(CN2C1=O)NC3=O)C(=O)Nc1c5ccc2c1OC=CC(C)(C)O2
IC50 [1]: > 300 µM

CC1(C)C=Cc2cc(C(=O)O)ccc2O1
IC50 [1]: > 300 µM

O=C(/C=C/c1ccc(O)c(O)c1)O[C@H](Cc1ccc(O)c(O)c1)C(=O)O [ROSMARINIC ACID]
IC50 [1]: 71.9 µM

C[C@@H]1C[C@@]23C[C@H]4C(C)(C)[C@@]5(C[C@]4(CN2C1=O)NC3=O)C(=O)Nc1c5ccc2c1C=CC(C)(C)O2
inhibition [2]: 30% | IC50 [1]: 244 µM

CC1=CC[C@@H]2[C@@]3(C)C=CC(=O)OC(C)(C)[C@@H]3CC[C@@]2(C)[C@]12Cc1c(c(C)c(C)oc1=O)O2
IC50 [1]: > 300 µM

CN1C(=O)[C@@]23CCC(=O)N2C[C@@]12C[C@@]1(C(=O)Nc4c1ccc1c4C=CC(C)(C)O1)C(C)(C)[C@@H]2C3
inhibition [2]: 30% | IC50 [1]: 187 µM

C[C@H]1CN2C[C@]34C[C@@]5(C(=O)Nc6c5ccc5c6OC=CC(C)(C)O5)C(C)(C)[C@@H]3C[C@@]2(C1)C(=O)N4C
inhibition [2]: 30% | IC50 [1]: 269 µM

C[C@H]1CN2C[C@]34C[C@@]5(C(=O)Nc6c5ccc5c6C=CC(C)(C)O5)C(C)(C)[C@@H]3C[C@@]2(C1)C(=O)N4C
Activity [3]: Toxic | inhibition [2]: 30% | IC50 [1]: 204 µM

CC(=O)O[C@H]1CC(=O)OC(C)(C)[C@@H]2CC[C@]3(C)[C@H](CC=C(C)[C@@]34C[C@]3(OC(C)=C(C)C3=O)C(=O)O4)[C@@]12C
IC50 [1]: > 300 µM

C[C@@H]1C[C@@]23C[C@H]4C(C)(C)[C@@]5(C[C@]4(CN2C1=O)N(C)C3=O)C(=O)Nc1c5ccc2c1OC=CC(C)(C)O2
IC50 [1]: > 300 µM
